High-throughput results deposited in PubChem by several laboratories.
SKN-1 block = inhibitors of C. elegans SKN-1; C. elegans VP596 Pgst-4::GFP/RFP ratio, acrylamide-induced, 24 h; inhibition, % at 21.8 µM; actives 0.49% (n = 360,000);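 active means interference check ratio from 0.5 to 1.5 plus GFP to RFP signal ratio inhibition reaching or exceeding a fixed threshold, cut at about 30% in these data, passing the limit was not always enough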
MT1-MMP act inh = blocks activation of human MT1-MMP; P50281; HT1080 RFP-PRO-GFP cells, GFP/RFP ratio fluorescence, overnight; percent of plate control window, DMSO zero; GFP/RFP ratio change, % at 20 µM; actives 0.061% (n = 360,000); AID 651647;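 active means GFP/RFP ratio change of at least 30% with cell ATP level not reduced by more than half and red fluorescence within 50% of control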
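Assay system – RFP-PRO-GFP reporter HT1080 cells · Compound dosing – single dose of 20 µM compound, 1% DMSO final · Incubation – overnight compound exposure at 37 °C · Measure – GFP/RFP fluorescence ratio · Benchmarks – DMSO wells and RFP-L50D-GFP cells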
ADAM10 inh = ADAM10 inhibition, QFRET primary screen; recombinant ADAM10, EDANS/DABCYL FRET peptide cleavage, 3 h; actives 0.62% (n = 370,000); O14672; inhibition, % at 7 µM;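 active means inhibition above a per-campaign cutoff equal to the mean of compounds falling between control-based bounds plus 3 SD, cut at about 20% in these data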;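 further: 0% = DMSO wells while the 100% control is not disclosed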
MPTP inh = inhibitors of mitochondrial permeability transition pore | isolated mouse mitochondria, Ca2+ swelling absorbance, 30 min | inhibition, % at 10 µM | actives 1.4% (n = 360,000);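 active means inhibition of 50% or more, scaled per plate between neutral and stimulator controls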;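 further: 0% = DMSO wells given calcium and 100% = 1 mM EGTA wells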
ADAM17 inh = ADAM17 inhibition, QFRET primary screen | inhibition, % at 6.95 µM | recombinant ADAM17, EDANS/DABCYL FRET peptide cleavage | actives 0.83% (n = 370,000);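 active means inhibition above the mean of compounds lying between control limits plus 3 SD, set per campaign, cut at about 8.5% in these data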;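 further: 0% = DMSO-only wells as the low control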
Target sequence (P78536 215-824 limits assumed): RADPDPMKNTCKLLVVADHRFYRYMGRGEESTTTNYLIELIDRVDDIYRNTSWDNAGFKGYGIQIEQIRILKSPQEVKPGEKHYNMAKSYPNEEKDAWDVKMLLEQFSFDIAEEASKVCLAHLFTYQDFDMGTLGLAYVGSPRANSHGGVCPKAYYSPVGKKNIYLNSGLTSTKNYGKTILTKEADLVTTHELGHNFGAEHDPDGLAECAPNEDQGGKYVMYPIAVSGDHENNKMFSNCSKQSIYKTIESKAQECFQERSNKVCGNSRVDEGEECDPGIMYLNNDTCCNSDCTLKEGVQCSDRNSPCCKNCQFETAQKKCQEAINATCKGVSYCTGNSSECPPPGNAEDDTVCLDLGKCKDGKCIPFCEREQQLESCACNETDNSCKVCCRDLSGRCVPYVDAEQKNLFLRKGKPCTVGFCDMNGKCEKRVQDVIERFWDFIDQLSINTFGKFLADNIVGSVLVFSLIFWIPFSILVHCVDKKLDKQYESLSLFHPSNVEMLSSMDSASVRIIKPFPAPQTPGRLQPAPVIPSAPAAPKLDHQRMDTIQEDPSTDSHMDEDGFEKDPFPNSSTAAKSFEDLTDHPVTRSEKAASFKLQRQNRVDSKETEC
GRIN3A LBD mod = modulators (binders) of human NR3A ligand-binding domain | AID 1259313 | actives 2.5% (n = 340,000) | NR3A LBD differential scanning fluorimetry, Tm shift; 0% = protein alone, 100% = glycine-bound protein | Tm shift relative to glycine control, % at 25 µM;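 active means melting temperature shift of at least 10% of the positive control shift, at one fixed dose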
MPTP counter = mitochondrial membrane potential, counter-screen; shares compounds with MPTP inh; isolated mitochondria, Rhodamine 123 fluorescence; inhibition, % at 10 µM; actives 78% (n = 5,000); AID 624504; in the data active means inhibition above about 22%;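 further: 0% = DMSO vehicle and 100% = positive control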
ADAM10 confirm = confirmation of inhibitors of human ADAM10; shares compounds with ADAM10 inh; inhibition, % at 6.95 µM; ADAM10 QFRET peptide cleavage, EDANS fluorescence; actives 1% (n = 2,100);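 active means inhibition above about 20% chosen separately for each screening run, limit read from the data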;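 further: 0% = DMSO wells and 100% = marimastat wells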
ADAM17 ctr = counter-screen for ADAM10 exosite inhibitors: inhibitors of human ADAM17 | shares compounds with ADAM10 inh | inhibition, % at 6.95 µM | ADAM17 QFRET peptide cleavage, EDANS fluorescence | actives 0.5% (n = 2,100);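 active means mean triplicate inhibition above the solvent-only control wells' mean plus 3 SD, cut at about 12% in these data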;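 further: 0% = DMSO wells and 100% = marimastat wells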
ADAM10 ctr = ADAM10 inhibition, counter-screen for ADAM17 exosite hits. inhibition, % at 6.95 µM. actives 47% (n = 2,900). AID 743256. recombinant ADAM10, EDANS/DABCYL FRET peptide cleavage, 3 h. shares compounds with ADAM17 inh;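 active means mean inhibition over the triplicate runs exceeds the activity threshold set in the earlier primary screen, cut at about 20% in these data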;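 further: 0% = DMSO wells and 100% = marimastat wells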
ADAM17 confirm = confirmation of inhibitors of human ADAM17; actives 65% (n = 2,900); recombinant ADAM17, EDANS/DABCYL QFRET peptide cleavage; AID 743257; inhibition, % at 6.95 µM; shares compounds with ADAM17 inh;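 active means mean inhibition across replicates above the hit cutoff set in the primary screen, cut at about 8.5% in these data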;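 further: 0% = DMSO wells and 100% = marimastat wells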
The depositor's hits bear a star; i = inactive; · = no result shown. Hits are enriched below; roughly 4.7% of the tested compounds scored in any of these assays.

SMILES	SKN-1 block	MT1-MMP act inh	ADAM10 inh	MPTP inh	ADAM17 inh	GRIN3A LBD mod	MPTP counter	ADAM10 confirm	ADAM17 ctr	ADAM10 ctr	ADAM17 confirm
COc1ccccc1NC(=O)c1c(Nc2ccccc2C)sc(C(=O)Nc2cccc(Cl)c2)c1N	1	-3	21*	87*	10*	31*	51*	28*	10	20	14*
COc1ccc(NC(=O)c2cc(C)nc3ccccc23)cc1S(=O)(=O)N1CCOCC1	11	-6	-3	2	-1	-2	·	·	·	·	·
CSCCC(NC(=O)c1cc(C(C)(C)C)oc1C)C(=O)O (configuration not stated)	7	3	-4	0	-2	2	·	·	·	·	·
CC(c1ccccc1)C1CC(=O)N(c2ccc(C(=O)O)cc2)C1=O (configuration not stated)	10	2	-1	-1	-4	-7	·	·	·	·	·
O=C(/C=C/c1cccc(C(F)(F)F)c1)Nc1cccc(C(F)(F)F)c1	35	-28	26*	87*	12*	14*	85*	8	3	29*	17*
S=c1[nH]nc(-c2cccc(Cl)c2)n1Cc1ccccc1	14	0	2	1	0	-3	·	·	·	·	·
COc1cc2c(cc1OC)[N+]([O-])=C(c1ccccc1)C2=O	·	·	-5	·	-4	·	·	·	·	·	·
O=C(Nc1cc(Cl)cc(Cl)c1)c1cccc(OC(F)F)c1	25	8	27*	96*	12*	25*	96*	7	2	23*	13*
CC(=O)Nc1nc(-c2ccc3c(c2)OCO3)cs1	7	4	4	0	5	-1	·	·	·	·	·
NC(=O)c1cc2ccccc2o/c1=N\NC(=O)c1ccc(F)cc1	20	-3	-2	0	-3	-1	·	·	·	·	·
O=C(CNc1cc(S(=O)(=O)N2CCCC2)ccc1OCC(F)(F)F)Nc1cccc(C(F)(F)F)c1	8	0	26*	51*	11*	5	48*	3	0	41*	17*
Cc1ccc(NC(=O)c2cccs2)cc1S(=O)(=O)Nc1cccc(Cl)c1	15	1	37*	60*	20*	35*	68*	2	2	11	6
CCOc1ccc(CN(C)Cc2cc(=O)oc3c(C)c(C)ccc23)cc1OC	-5	-7	7	52*	9.4*	0	85*	·	·	-4	-1
C/C(=N/Nc1ccc([N+](=O)[O-])cc1)c1ccc(C)cc1C	8	-8	23*	65*	9.6*	24*	60*	7	3	19	15*
Cc1ccc2nc(N(CCCN(C)C)C(=O)CS(=O)(=O)c3ccccc3)sc2c1	-8	1	-7	47	0	1	·	·	·	·	·
Cc1cc(C)c(CN2CCN(C(=O)Cn3cnc4c(NCc5ccccc5)ncnc43)CC2)c(C)c1	5	7	28*	80*	16*	0	84*	3	1	29*	14*
CCN1C(=O)/C(=C/c2ccc(N3CCCC3)cc2)NC1=S	35	-72	9	22	4	-4	·	·	·	·	·
